ChEMBL document CHEMBL1151772, “Discovery of multitarget inhibitors by combining molecular docking with common pharmacophore matching” (J Med Chem, 2008)

What was measured:
[1] = target: T1, Phospholipase A2, membrane associated (Homo sapiens, UniProt P14555); assay: Inhibition of human nonpancreatic secretory phospholipase A2
T1 sequence (P14555 whole entry): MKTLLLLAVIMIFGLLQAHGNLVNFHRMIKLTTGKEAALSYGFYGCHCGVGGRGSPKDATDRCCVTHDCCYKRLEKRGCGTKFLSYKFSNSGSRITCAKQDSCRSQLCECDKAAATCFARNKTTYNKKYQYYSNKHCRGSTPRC
Procedure, shortened: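 Inhibitor preincubated with substrate 10 min at 25 °C. Enzyme added to start; ex 377/em 470 nm read kinetically for 20 min. IC50 from initial rates via V0/V = 1 + [I]/IC50; three separate experiments.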

[2] = target: T2, Leukotriene A-4 hydrolase (Homo sapiens, UniProt P09960); assay: Inhibition of aminopeptidase activity of human leukotriene A4 hydrolase assessed as para-nitroanilide release by spectrophotometry
T2 sequence (P09960 whole entry): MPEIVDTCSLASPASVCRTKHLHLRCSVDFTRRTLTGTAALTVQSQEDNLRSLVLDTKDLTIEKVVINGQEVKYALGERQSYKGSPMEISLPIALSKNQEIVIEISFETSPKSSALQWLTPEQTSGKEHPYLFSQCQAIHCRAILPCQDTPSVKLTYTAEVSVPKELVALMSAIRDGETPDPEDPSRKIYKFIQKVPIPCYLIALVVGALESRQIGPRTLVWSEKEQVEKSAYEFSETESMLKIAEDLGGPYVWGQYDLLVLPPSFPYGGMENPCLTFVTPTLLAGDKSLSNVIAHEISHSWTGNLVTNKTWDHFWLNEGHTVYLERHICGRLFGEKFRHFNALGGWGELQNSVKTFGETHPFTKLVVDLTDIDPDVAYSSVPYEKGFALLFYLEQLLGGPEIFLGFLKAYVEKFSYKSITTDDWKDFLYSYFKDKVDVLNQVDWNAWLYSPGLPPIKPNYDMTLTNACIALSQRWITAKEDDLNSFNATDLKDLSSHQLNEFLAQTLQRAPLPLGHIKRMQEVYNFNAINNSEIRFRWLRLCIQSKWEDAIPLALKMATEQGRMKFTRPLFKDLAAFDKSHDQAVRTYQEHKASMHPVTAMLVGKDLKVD
Procedure, shortened: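 Enzyme (1-20 µg) in 50 mM Tris-HCl pH 8.0 with 100 mM NaCl at 37 °C; inhibitor preincubated 2 min; 5% v/v DMSO final. Started with 0.125 mM Ala-p-nitroanilide; p-NA formation followed at 405 nm for 15 min, quantified against p-NA standard curve. IC50 from initial rates across inhibitor concentrations via V0/V = 1 + [I]/IC50; three separate experiments.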

[3] = target: T2, Leukotriene A-4 hydrolase; assay: Inhibition of epoxide hydrolase activity of human leukotriene A4 hydrolase assessed as LTB4 level by ELISA
Procedure, shortened: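 LTA4 prepared by hydrolysing LTA4 methyl ester in cold acetone/NaOH under nitrogen. Enzyme (300 ng) preincubated with compound 15 min at 37 °C in 10 mM sodium phosphate pH 7.4, 4 mg/mL BSA, 5% DMSO. Reaction started with LTA4 (150 nM final), 10 min at 37 °C, stopped by dilution into buffer; LTB4 measured by ELISA. Three separate experiments.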

NCCc1c[nH]c2c(OCc3ccccc3)cccc12
IC50 [1]: 52.5 µM
IC50 [2]: 12.5 µM
IC50 [3]: 217 µM

NC(Cc1c[nH]c2ccc(OCc3ccccc3)cc12)C(=O)O (stereo not given)
IC50 [1]: 42.1 µM
IC50 [2]: 17.3 µM
IC50 [3]: 231 µM

O=C(C[n+]1ccc(Cc2ccc([N+](=O)[O-])cc2)cc1)c1ccccc1
IC50 [1]: 43.7 µM
IC50 [2]: 23.4 µM
IC50 [3]: 386 µM

NCCOc1ccc(Oc2ccccc2)cc1
IC50 [1]: 7.3 µM
